Test results published in ChEMBL document CHEMBL1122327, “Replacement of aromatic or heteroaromatic groups in nonsteroidal antiinflammatory agents with the ferrocene group” (1983).
Active and inactive are the calls of the source. The rule behind the calls is not given here.

Columns and labels:
Homo sapiens [1] = species on record: Homo sapiens; experiment: Evaluated for the inhibition of platelet aggregation at dose of 100 uM; format: functional
Procedure, shortened: (§1)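 Human platelet-rich plasma from citrated blood of volunteers who had taken no drugs for at least 10 days, adjusted to 300 000 platelets/μL with platelet-poor plasma. Compound added in PEG 300, then 8 min at 37 °C and 2 min equilibration with stirring at 1200 rpm. Collagen added to trigger aggregation. Maximum rise in light transmission measured within 1–2.5 h of the blood draw; % inhibition calculated against control.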

Homo sapiens [2] = species on record: Homo sapiens; experiment: Evaluated for the inhibition of platelet aggregation at dose of 20 uM; format: functional; procedure, shortened: as §1
Homo sapiens [3] = species on record: Homo sapiens; experiment: Evaluated for the inhibition of serotonin release from platelets at dose of 20 uM; format: functional
Procedure, shortened: (§2)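 Human platelet-rich plasma at 300 000 platelets/μL, loaded with [3H]5-HT (0.5 μM final, 50 μCi/μmol) for 30 min at room temperature. Compound added in PEG 300 and incubated 10 min at 37 °C, then stirred with collagen (1.6 μL/mL final) for 5 min. Reaction stopped with EDTA and samples centrifuged. Supernatant radioactivity counted by scintillation; % inhibition calculated against vehicle-treated plasma.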

Homo sapiens [4] = species on record: Homo sapiens; experiment: Evaluated for the inhibition of serotonin release from platelets at dose of 100 uM; format: functional; procedure, shortened: as §2
Rattus norvegicus [5] = experiment: Evaluated for the percentage inhibition by adjuvant arthritis test at a dose of 50 mg/kg administarted perorally; Inactive; format: functional, organism-based; parameters: dose 50 mg/kg
Rattus norvegicus [6] = experiment: Evaluated for the percentage inhibition by adjuvant arthritis test at a dose of 100 mg/kg administarted perorally; Inactive; format: functional, organism-based; parameters: dose 100 mg/kg
Homo sapiens [7] = species on record: Homo sapiens; experiment: percent inhibition of serotonin release from platelets at a concentration of 100 uM; format: functional
Procedure, shortened: (§3)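 Human platelet-rich plasma at 300 000/μL, loaded with [3H]5-HT (0.5 μM final) for 30 min at room temperature. Compound in PEG 300 incubated 10 min at 37 °C, then stirred with collagen (1.6 μL/mL final) for 5 min and stopped with EDTA. After centrifugation, supernatant radioactivity was counted by scintillation. Percent inhibition calculated against vehicle-treated plasma.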

Homo sapiens [8] = species on record: Homo sapiens; experiment: Percent inhibition of collagen-induced platelet aggregation at a concentration of 100 uM; format: functional
Procedure, shortened: (§4)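 Human platelet-rich plasma from drug-free volunteers (citrated blood, 450 g spin), adjusted to 300 000 platelets/μL with platelet-poor plasma. Compound in PEG 300 preincubated 8 min at 37 °C, then 2 min equilibration with stirring at 1200 rpm. Aggregation triggered with collagen; maximum rise in light transmission read by aggregometer. Percent inhibition calculated against control. Runs done 1–2.5 h after blood draw.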

Rattus norvegicus [9] = experiment: Evaluated for the percentage inhibition by adjuvant arthritis test at a dose of 50 mg/kg administarted perorally; format: functional; conditions: route oral
Homo sapiens [10] = species on record: Homo sapiens; experiment: percent inhibition of serotonin release from platelets at a concentration of 20 uM; format: functional; procedure, shortened: as §3
Homo sapiens [11] = species on record: Homo sapiens; experiment: Percent inhibition of collagen-induced platelet aggregation at a concentration of 20 uM; format: functional; procedure, shortened: as §4
Rattus norvegicus [12] = experiment: Evaluated for the percentage inhibition by adjuvant arthritis test at a dose of 25 mg/kg administarted perorally; Inactive; format: functional, organism-based; parameters: dose 25 mg/kg

## 4-Ferrocenoyl-1-methyl-1H-pyrrole-2-acetate
Homo sapiens [1]
  inhibition: 27%
Homo sapiens [2]
  inhibition: 20%
Homo sapiens [3]
  inhibition: 32%
Homo sapiens [4]
  inhibition: 60%
Rattus norvegicus [5]
  inhibition: inactive

## calcium salt of 4-Ferrocenoyl-1-methyl-1H-pyrrole-2-acetate
Homo sapiens [1]
  inhibition: 3%
Homo sapiens [2]
  inhibition: 2%
Homo sapiens [3]
  inhibition: 10%
Homo sapiens [4]
  inhibition: 12%
Rattus norvegicus [6]
  inhibition: inactive

## CC(C(=O)O)c1ccc(-c2ccccc2)c(F)c1 (stereo unspecified) [FLURBIPROFEN]
Homo sapiens [7]
  inhibition at 100 µM: 90%
Homo sapiens [8]
  inhibition at 100 µM: 89%
Rattus norvegicus [9]
  inhibition in vivo at 50 mg/kg: 55%
Homo sapiens [10]
  inhibition at 20 µM: 86%
Homo sapiens [11]
  inhibition at 20 µM: 88%

## O=C(O)CCC(=O)c1ccc(-c2ccccc2)cc1 [FENBUFEN]
Rattus norvegicus [9]
  inhibition in vivo at 50 mg/kg: 71%

## 4-(3-Ferrocenoyl-cyclopenta-2,4-dienyl)-4-oxo-butyric acid
Homo sapiens [1]
  inhibition: 8%
Homo sapiens [2]
  inhibition: 0%
Homo sapiens [3]
  inhibition: 29%
Rattus norvegicus [12]
  inhibition: inactive
Homo sapiens [4]
  inhibition: 64%

## Methyl 5-Ferrocenoyl-1-methyl-1H-pyrrole-2-acetate
Homo sapiens [1]
  inhibition: 6%
Homo sapiens [2]
  inhibition: 0%
Homo sapiens [3]
  inhibition: 3%
Homo sapiens [4]
  inhibition: 0%
Rattus norvegicus [6]
  inhibition: inactive

## Cc1ccc(C(=O)c2ccc(CC(=O)O)n2C)cc1 [TOLMETIN]
Homo sapiens [7]
  inhibition at 100 µM: 88%
Homo sapiens [8]
  inhibition at 100 µM: 85%
Rattus norvegicus [9]
  inhibition in vivo at 50 mg/kg: 34%
Homo sapiens [10]
  inhibition at 20 µM: 90%
Homo sapiens [11]
  inhibition at 20 µM: 74%

## 2-[2-(3-Cyclopenta-2,4-dienylmethyl-Ferrocenoyl)-2-oxo-ethyl]-benzoic acid
Homo sapiens [1]
  inhibition: 28%
Homo sapiens [2]
  inhibition: 7%
Homo sapiens [3]
  inhibition: 3%
Homo sapiens [4]
  inhibition: 0%
Rattus norvegicus [5]
  inhibition: inactive

## [3-(Cyclopenta-2,4-ferrocenoyl)-4-(4-methyl-benzoyl)-cyclopenta-1,3-dienyl]-acetic acid
Homo sapiens [1]
  inhibition: 6%
Homo sapiens [2]
  inhibition: 2%
Homo sapiens [3]
  inhibition: 0%
Homo sapiens [4]
  inhibition: 23%
Rattus norvegicus [6]
  inhibition: inactive

## (3-Ferrocenoyl-cyclopenta-2,4-dienyl)-acetic acid
Homo sapiens [1]
  inhibition: 6%
Homo sapiens [2]
  inhibition: 5%
Homo sapiens [3]
  inhibition: 0%
Homo sapiens [4]
  inhibition: 16%
Rattus norvegicus [6]
  inhibition: inactive

## 2-{5-[3-(4-Methyl-benzoyl)-Ferrocenoyl]-cyclopenta-1,3-dienyl}-acetamide
Homo sapiens [1]
  inhibition: 15%
Homo sapiens [2]
  inhibition: 4%
Homo sapiens [3]
  inhibition: 0%
Homo sapiens [4]
  inhibition: 34%
Rattus norvegicus [6]
  inhibition: inactive
